Blank lines part the entries; values can stand above or below the compound they belong to. The source made the active and inactive calls. The rule behind the calls is not given here. Non-standard residues stand in square brackets, D forms with d. Residues, ends and D or L forms follow the SMILES beside them. *: point of attachment. Phe(4-F) = N[C@@H](Cc1ccc(F)cc1)C(=O)O; Acetyl(2-thienyl) = O=C(Cc1cccs1)*; Hydrocinnamoyl = O=C(CCc1ccccc1)*; 2Thi = N[C@@H](Cc1cccs1)C(=O)O; PhAc = O=C(Cc1ccccc1)*
Legend:
Serum [1] = test: Drug level in 25% rat serum treated with 1 mM (S)-2-((S)-2-((S)-1-((6S,9S,12S)-12-((1H-indol-3-yl)methyl)-1-amino-9-benzyl-1-imino-8,11,14-trioxo-15-(thiophen-2-yl)-2,7,10,13-tetraazapentadecanecarbonyl)pyrrolidine-2-carboxamido)-5-guanidinopentanamido)succinamide assessed as compound formation at 37 degC by RP-HPLC method; assay type: ADME, cell-free
Method in brief: (§1)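 Peptides incubated in 25% rat serum at 37 °C and sampled over time (10, 30, 60 min). Samples extracted on Sep-Pak C18 cartridges and analysed by C18 RP-HPLC with UV detection at 220 nm. Metabolites identified by mass spectrometry. Recovery of intact peptide measured at 10 or 60 min, in triplicate.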

[2] = target: T1, Neuromedin-U receptor 1 (Homo sapiens) (UniProt Q9HB89); test: Agonist activity at human NMUR1 expressed in CHO cells assessed as intracellular calcium flux at 1 and 10 nM by Fluo-4 AM dye based fluorometric imaging method relative to 1000 nM human neuromedin U; assay type: functional, cell-based
T1 sequence (whole entry): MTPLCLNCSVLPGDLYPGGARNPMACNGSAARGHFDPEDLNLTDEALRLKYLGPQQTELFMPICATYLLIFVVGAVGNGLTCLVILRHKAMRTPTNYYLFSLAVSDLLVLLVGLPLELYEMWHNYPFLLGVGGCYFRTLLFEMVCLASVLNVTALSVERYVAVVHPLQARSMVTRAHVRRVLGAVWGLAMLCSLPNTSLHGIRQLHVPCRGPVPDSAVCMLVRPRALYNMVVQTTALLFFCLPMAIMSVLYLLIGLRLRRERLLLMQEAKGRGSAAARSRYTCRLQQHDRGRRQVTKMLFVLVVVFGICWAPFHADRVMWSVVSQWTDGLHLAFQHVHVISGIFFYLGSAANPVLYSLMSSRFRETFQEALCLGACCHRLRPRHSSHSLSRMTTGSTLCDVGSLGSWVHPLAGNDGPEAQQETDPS

Neuromedin-U receptor 2 [3] = target: T2, Neuromedin-U receptor 2 (Homo sapiens, UniProt Q9GZQ4); test: Agonist activity at human NMUR2 expressed in CHO cells assessed as intracellular calcium flux at 1 and 10 nM by Fluo-4 AM dye based fluorometric imaging method relative to 1000 nM human neuromedin U; assay type: functional, cell-based
T2 sequence (Q9GZQ4 whole entry): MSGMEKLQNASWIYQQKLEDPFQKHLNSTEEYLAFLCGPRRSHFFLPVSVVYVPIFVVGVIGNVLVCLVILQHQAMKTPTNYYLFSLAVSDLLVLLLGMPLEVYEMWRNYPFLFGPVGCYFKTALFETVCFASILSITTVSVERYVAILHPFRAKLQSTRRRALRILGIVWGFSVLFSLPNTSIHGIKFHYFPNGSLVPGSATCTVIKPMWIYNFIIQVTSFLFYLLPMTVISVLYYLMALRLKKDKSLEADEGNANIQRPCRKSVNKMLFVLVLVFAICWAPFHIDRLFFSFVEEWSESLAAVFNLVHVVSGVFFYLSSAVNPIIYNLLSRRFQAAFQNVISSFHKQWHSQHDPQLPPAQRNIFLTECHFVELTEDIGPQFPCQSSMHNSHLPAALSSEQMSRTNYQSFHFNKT

Serum [4] = test: Drug level in 25% rat serum treated with 1 mM (S)-2-((S)-2-((S)-1-((6S,9S,12S)-1-amino-9-benzyl-1-imino-12-isobutyl-8,11,14-trioxo-16-phenyl-2,7,10,13-tetraazahexadecanecarbonyl)pyrrolidine-2-carboxamido)-5-guanidinopentanamido)succinamide assessed as compound formation at 37 degC by RP-HPLC method; assay type: ADME, cell-free; method in brief: as §1
[5] = Drug metabolism in 25% rat serum assessed as drug recovery at 1 mM incubated for 60 mins at 37 degC by RP-HPLC method; assay type: ADME, cell-free; conditions: read-out: Drug recovery; method in brief: as §1
Serum [6] = test: Drug metabolism in 25% rat serum assessed as cleavage at C-terminal Arg-Asn site at 1 mM at 37 degC by RP-HPLC method; assay type: ADME, cell-free; conditions: 1000 µM; method in brief: as §1
Neuromedin-U receptor 1 = target: T3, Neuromedin-U receptor 1 (Homo sapiens, UniProt Q9HB89); test: Agonist activity at human NMUR1 expressed in CHO cells assessed as intracellular calcium flux at by Fluo-4 AM dye based fluorometric imaging method; assay type: functional, cell-based
T3 sequence (Q9HB89 whole entry): T1 sequence (whole entry)
Method in brief: (§2)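 Dose–response Ca2+ mobilization in CHO cells stably expressing human NMUR1 or NMUR2. Peptides run at 10^-12–10^-6 M with hNMU as reference. EC50 and intrinsic activity derived from the curves. Triplicate determinations.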

Serum [7] = test: Drug metabolism in 25% rat serum assessed as cleavage at Phe(2)-Arg(3) site at 1 mM at 37 degC by RP-HPLC method; assay type: ADME, cell-free; conditions: 1000 µM; method in brief: as §1
Neuromedin-U receptor 2 [8] = target: T2, Neuromedin-U receptor 2; test: Agonist activity at human NMUR2 expressed in CHO cells assessed as intracellular calcium flux at by Fluo-4 AM dye based fluorometric imaging method; assay type: functional, cell-based; method in brief: as §2
Neuromedin-U receptor 2 [9] = target: T2, Neuromedin-U receptor 2; test: Intrinsic agonist activity at human NMUR2 expressed in CHO cells assessed as intracellular calcium flux at by Fluo-4 AM dye based fluorometric imaging method; assay type: functional, cell-based; method in brief: as §2
Serum [10] = test: Drug degradation in 25% human serum at 1 mM at 37 degC by RP-HPLC method; assay type: ADME, cell-free; conditions: 1000 µM, TDE = time-dependent effect
[11] = target: T1, Neuromedin-U receptor 1 (Homo sapiens); test: Intrinsic agonist activity at human NMUR1 expressed in CHO cells assessed as intracellular calcium flux at by Fluo-4 AM dye based fluorometric imaging method; assay type: functional, cell-based; method in brief: as §2
[12] = Drug metabolism in 25% rat serum assessed as drug recovery at 1 mM incubated for 10 mins at 37 degC by RP-HPLC method; assay type: ADME, cell-free; conditions: read-out: Drug recovery; method in brief: as §1
Serum [13] = test: Drug metabolism in 25% rat serum assessed as cleavage at Arg(5)-Asn(6) site at 1 mM at 37 degC by RP-HPLC method; assay type: ADME, cell-free; conditions: 1000 µM; method in brief: as §1
Serum [14] = test: Retention time in 25% rat serum treated with 1 mM (S)-2-((S)-2-((S)-1-((S)-2-((S)-2-((S)-3-(1H-indol-3-yl)-2-(2-(thiophen-2-yl)acetamido)propanamido)-3-(4-fluorophenyl)propanamido)-5-guanidinopentanoyl)pyrrolidine-2-carboxamido)-5-guanidinopentanamido)succinamide incubated for 10 mins at 37 degC by RP-HPLC method; assay type: ADME, cell-free; method in brief: as §1
Serum [15] = test: Drug metabolism in 25% rat serum assessed as formation of 2-thienylacetyl-Trp1-Phe2-OH at 1 mM at 37 degC by RP-HPLC method; assay type: ADME, cell-free; conditions: 1000 µM; method in brief: as §1
Serum [16] = test: Drug metabolism in 25% rat serum assessed as formation of 2-thienylacetyl-Trp1-Phe2-Arg3-Pro4-Arg5-OH at 1 mM at 37 degC by RP-HPLC method; assay type: ADME, cell-free; conditions: 1000 µM; method in brief: as §1

Drug metabolism (Serum [1]): metabolite_detected
Compound: O=C(Cc1cccs1)N[C@@H](Cc1c[nH]c2ccccc12)C(=O)N[C@@H](Cc1ccccc1)C(=O)O

Activity [2]: inactive | Activity (Neuromedin-U receptor 2 [3]): inactive
Compound: N=C(N)NCCC[C@H](NC(=O)[C@@H]1CCCN1C(=O)[C@H](CCCNC(=N)N)NC(=O)[C@H](Cc1ccccc1)NC(=O)[C@H](Cc1ccccc1)NC(=O)Cc1ccccc1)C(=O)N[C@@H](CC(N)=O)C(N)=O (PhAc-FFRPRN-NH2)

Drug metabolism (Serum [4]): metabolite_detected | remaining at 1 h, 1000 µM [5]: 56.9%
Compound: CC(C)C[C@H](NC(=O)CCc1ccccc1)C(=O)N[C@@H](Cc1ccccc1)C(=O)N[C@@H](CCCNC(=N)N)C(=O)N1CCC[C@H]1C(=O)N[C@@H](CCCNC(=N)N)C(=O)O (Hydrocinnamoyl-LFRPR-OH)

Drug metabolism (Serum [6]): metabolite_detected | EC50 (Neuromedin-U receptor 1): 0.14 nM
Compound: H-FRVDEEFQSPFASQSRGYFLFRPRN-NH2

Activity [2]: Active | Drug metabolism (Serum [7]): metabolite_detected | EC50 (Neuromedin-U receptor 2 [8]): 2.6 nM | Intrinsic activity (Neuromedin-U receptor 2 [9]): 82% | Drug degradation (Serum [10]): tde | Intrinsic activity [11]: 95% | remaining at 10 min, 1000 µM [12]: 42.7% | Activity (Neuromedin-U receptor 2 [3]): Active | EC50 (Neuromedin-U receptor 1): 0.083 nM | Drug metabolism (Serum [13]): metabolite_detected
Compound: N=C(N)NCCC[C@H](NC(=O)[C@@H]1CCCN1C(=O)[C@H](CCCNC(=N)N)NC(=O)[C@H](Cc1ccc(F)cc1)NC(=O)[C@H](Cc1c[nH]c2ccccc12)NC(=O)Cc1cccs1)C(=O)N[C@@H](CC(N)=O)C(N)=O ({Acetyl(2-thienyl)}-W[Phe(4-F)]RPRN-NH2)

Drug metabolism (Serum [4]): metabolite_detected
Compound: CC(C)C[C@H](NC(=O)CCc1ccccc1)C(=O)N[C@@H](Cc1ccccc1)C(=O)O (Hydrocinnamoyl-Leu-Phe-OH)

Activity [2]: inactive | Activity (Neuromedin-U receptor 2 [3]): inactive
Compound: Ac-FFRPRN-NH2

Retention_time (Serum [14]): 43.7 min | remaining at 1 h, 1000 µM [5]: 54%
Compound: N=C(N)NCCC[C@H](NC(=O)[C@@H]1CCCN1C(=O)[C@H](CCCNC(=N)N)NC(=O)[C@H](Cc1ccc(F)cc1)NC(=O)[C@H](Cc1c[nH]c2ccccc12)NC(=O)Cc1cccs1)C(=O)O ({Acetyl(2-thienyl)}-W[Phe(4-F)]RPR-OH)

Activity [2]: Active | Activity (Neuromedin-U receptor 2 [3]): Active
Compound: N=C(N)NCCC[C@H](NC(=O)[C@@H]1CCCN1C(=O)[C@H](CCCNC(=N)N)NC(=O)[C@H](Cc1ccccc1)NC(=O)[C@H](Cc1ccccc1)NC(=O)Cc1cccs1)C(=O)N[C@@H](CC(N)=O)C(N)=O ({Acetyl(2-thienyl)}-FFRPRN-NH2)

Activity [2]: Active | Activity (Neuromedin-U receptor 2 [3]): Active
Compound: N=C(N)NCCC[C@H](NC(=O)[C@@H]1CCCN1C(=O)[C@H](CCCNC(=N)N)NC(=O)[C@H](Cc1cccs1)NC(=O)[C@H](Cc1c[nH]c2ccccc12)NC(=O)Cc1cccs1)C(=O)N[C@@H](CC(N)=O)C(N)=O ({Acetyl(2-thienyl)}-W[2Thi]RPRN-NH2)

Activity [2]: Active | Drug metabolism (Serum [7]): metabolite_detected | Drug metabolism (Serum [15]): metabolite_detected | remaining at 10 min, 1000 µM [12]: 39.8% | Activity (Neuromedin-U receptor 2 [3]): Active | Drug metabolism (Serum [16]): metabolite_detected | Drug metabolism (Serum [13]): metabolite_detected
Compound: N=C(N)NCCC[C@H](NC(=O)[C@@H]1CCCN1C(=O)[C@H](CCCNC(=N)N)NC(=O)[C@H](Cc1ccccc1)NC(=O)[C@H](Cc1c[nH]c2ccccc12)NC(=O)Cc1cccs1)C(=O)N[C@@H](CC(N)=O)C(N)=O ({Acetyl(2-thienyl)}-WFRPRN-NH2)

Reference: ChEMBL document CHEMBL3425508, “Discovery of potent hexapeptide agonists to human neuromedin u receptor 1 and identification of their serum metabolites” (ACS Med Chem Lett, 2015)
